Data set [1] is described as follows: Inhibition of Mycobacterium tuberculosis His6-tagged MabA expressed in Escherichia coli BL21 (DE3) assessed as reduction in HBCoA formation using AcAcCoA as substrate preincubated for 30 mins followed by substrate and 100 uM NADPH addition and measured after 15 mins by LC-MS/MS analysis.
In data set [2] the test system is Mycobacterium tuberculosis. In words: Inhibition of Mycobacterium tuberculosis His6-tagged MabA expressed in Escherichia coli BL21 (DE3) assessed as reduction in HBCoA formation at 1 mM using AcAcCoA as substrate preincubated for 10 to 30 mins followed by substrate and NADPH addition and measured after 15 mins by LC-MS/MS analysis relative to control. The settings on record: time 10-45 min. The gist of the method: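 Single-point screen of His6-MabA purified by Ni2+-affinity. Compound at 1 mM was preincubated 10 or 30 min at 23 °C with 400 nM enzyme in 100 mM Hepes pH 7. Reaction ran 15 min with 50 µM AcAcCoA and 50 µM NADPH in 1% DMSO, then was stopped with 1% TFA containing 5 µM butyryl-CoA internal standard. HBCoA/BCoA was measured by LC-MS/MS MRM. % inhibition was taken relative to DMSO and 200 µM INH-NADP adduct controls.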

For data set [3], the system named is Mycobacterium tuberculosis. The data set can be described thus: Antimycobacterial activity against GFP-tagged Mycobacterium tuberculosis H37Rv assessed as inhibition of microbial growth incubated for 5 days by fluorescence assay. In kind it is functional. The following applies: 120 h. The gist of the method: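 M. tuberculosis H37Rv expressing GFP, grown in 7H9 with 0.2% glycerol and 0.05% Tween80, diluted to OD600 0.02. Ten 3-fold dilutions from 300 μM to 15 nM, 0.3% DMSO. Incubated 5 days at 37 °C, fluorescence read at Ex/Em 485/535 nm. Two independent replicates. Rifampicin, isoniazid and ethionamide served as positive controls.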

Data set [4] deals with Mycobacterium tuberculosis. In words: Antimycobacterial activity against Mycobacterium tuberculosis H37Ra assessed as inhibition of microbial growth incubated for 4 weeks in culture medium at pH 6.8. In kind it is functional. The following applies: 672 h.
The subject of data set [5] is Mycobacterium tuberculosis. In words: Inhibition of Mycobacterium tuberculosis His6-tagged MabA expressed in Escherichia coli BL21 (DE3) assessed as reduction in HBCoA formation up to 100 uM using AcAcCoA as substrate preincubated for 10 to 30 mins followed by substrate and NADPH addition and measured after 15 mins by LC-MS/MS analysis. The settings on record: dose microM <=100, time 10-45 min.

Data set [6] deals with Mycobacterium tuberculosis. The data set can be described thus: Binding affinity to Mycobacterium tuberculosis His6-tagged MabA expressed in Escherichia coli BL21 (DE3) at 100 uM by 19FNMR analysis.
Data set [7] is described as follows: Lipophilicity, logD of compound in octanol and PBS buffer at pH 7.4 incubated for 2 hrs under shaking condition by LC-MS/MS analysis. In kind it is physicochemical. The gist of the method:
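10 mM DMSO stock diluted 1:50 into 1/1 octanol/PBS pH 7.4, shaken 2 h at room temperature. Each phase was diluted in MeOH and quantified by LC-MS/MS MRM (ES−). LogD is the log of the octanol/PBS concentration ratio. Run in triplicate.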

Data set [8] in a line: Solubility of compound in PBS buffer at pH 7.4 incubated for 24 hrs under shaking conditions by LC-MS/MS analysis. In kind it is physicochemical. An outline of the steps:
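10 mM DMSO stock diluted 1:50 into PBS pH 7.4 or MeOH, in triplicate. Shaken 24 h at room temperature, centrifuged and filtered through 0.45 μm, then diluted in MeOH for LC-MS/MS MRM. Solubility is the PBS/MeOH signal-area ratio.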

In data set [9] the test system is Mycobacterium tuberculosis. The data set can be described thus: Non-competitive inhibition of Mycobacterium tuberculosis MabA expressed in Escherichia coli BL21 (DE3) assessed as reduction in HBCoA formation using AcAcCoA as substrate preincubated for 30 mins followed by substrate and 50 to 500 uM NADPH addition and measured after 15 mins by LC-MS/MS analysis. The following applies: time 45.0 min. The gist of the method: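 Dose-response MabA assay (400 nM enzyme, 50 μM AcAcCoA, 30 min preincubation at 22 °C, 15 min reaction, LC-MS/MS HBCoA/BCoA) run at NADPH 50 and 500 μM. Test compound was tested at 8 points, 3-fold from 1 mM to 0.46 μM. INH-NADP adduct was tested from 200 μM to 0.09 μM. IC50s were compared between NADPH levels.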

This note sets out measurements from ChEMBL document CHEMBL4765348, “Discovery of the first Mycobacterium tuberculosis MabA (FabG1) inhibitors through a fragment-based screening” (Eur J Med Chem, 2020).

As usually defined, the IC50 is the concentration that inhibits the measured activity by half. Broadly, the inhibition is the change of the read-out against control, counted positive when it falls. What is called MIC is the lowest concentration found to suppress growth. Usually MIC90 stands for the lowest concentration that inhibits either 90% of growth or 90% of the strains tested, depending on the study. Usually logD stands for the decadic logarithm of the distribution of all forms, ionised or not, between an organic phase and buffer at a given pH. Read a low logD as a more hydrophilic compound. For orientation: solubility (thermodynamic) means solubility found after equilibrating the solid with the medium.

Calls of active or inactive are those of the source. The calls are words filed in the database; no cut-off is given here. Bounds are passed on as bounds.

Consider `CC(C)(C)OC(=O)Nc1ccc(Br)cc1C(=O)O`, for which the IC50 in [1] turned out to be 470 µM. Also, the inhibition in [2] was found to be 95%.
For `O=C(Cc1ccccc1)Nc1ccc(I)cc1C(=O)O`, the half-inhibitory concentration (IC50) in [1] is more than 500 µM.
As to `O=C(Nc1ccc(I)cc1C(=O)O)OCc1ccccc1`, the IC50 in data set [1] worked out at 92 µM. For the same compound, the inhibition in data set [2] was 100%.
For `COc1ccc(NC(=O)OC(C)(C)C)c(C(=O)O)c1` the same measures were more than 1000 µM and 31%.
Take `CC(C)(C)OC(=O)Nc1ccccc1C(=O)O`: the IC50 in [1] is more than 1000 µM. In addition, the inhibition in [2] was found to be 31%.
As for `NNC(=O)c1ccncc1` [ISONIAZID], the MIC in data set [3] is 0.125 µg/mL.
Regarding `O=C(CCCc1ccccc1)Nc1ccc(I)cc1C(=O)O`, the IC50 in data set [1] came out at 186 µM.
Turning to `O=C(O)c1ccccc1O` [SALICYLIC ACID], the MIC in data set [4] was determined as 33 µg/mL.
For the compound `Oc1cc(Cl)ccc1Oc1ccc(Cl)cc1Cl`, in data set [5], the inhibition result is “inactive”.
In the case of `O=C(Nc1ccc(I)cc1C(=O)O)c1cccc(Cl)c1`, the IC50 in data set [1] is 70 µM.
Take `Cc1cccc(Nc2ccccc2C(=O)O)c1C` [MEFENAMIC ACID]: in data set [4], the MIC was found to be 33 µg/mL.
On to `O=C(Nc1ccc(I)cc1C(=O)O)c1ccc(Cl)c(C(F)(F)F)c1`, for which the outcome in [6] was Active. In addition, in data set [1], the IC50 was 59 µM.
Turning to `C/C=C/C=C/C(=O)Nc1c[nH]c(=O)[nH]c1=O`, in data set [1], the IC50 stood at 65 µM. Also, the MIC90 in data set [3] was more than 300 µM.
Turning to `COC(=O)c1cc(I)ccc1NC(=O)OC(C)(C)C`, the IC50 in [1] is more than 1000 µM. The inhibition in [2] came out at 0%.
For the compound `C=CCOC(=O)Nc1ccc(I)cc1C(=O)O`, the IC50 in data set [1] is more than 500 µM. Besides, in [2], the inhibition amounted to 83%.
As to `O=C(Nc1ccc(I)cc1C(=O)O)c1ccc(Cl)cc1`, the 50% inhibitory concentration (IC50) in [1] was determined as 53 µM.
With `CCc1cc(C(N)=S)ccn1` [ETHIONAMIDE], the minimal inhibitory concentration (MIC) in [3] was found to be 2 µg/mL.
For the compound `O=C(O)c1cc(I)ccc1NC(=O)C1CC1`, the IC50 in data set [1] was more than 500 µM.
`O=C(Nc1ccc(I)cc1C(=O)O)c1ccc(C(F)(F)F)cc1`: in [6], the outcome was Active. In data set [1], the IC50 came out at 69 µM.
`CN(C(=O)OC(C)(C)C)c1ccc(I)cc1C(=O)O`: the IC50 in [1] was determined as 1000 µM. For the same compound, the inhibition in data set [2] came to 50%.
Consider `O=C(Nc1ccc(I)cc1C(=O)O)c1ccc(Cl)c(Cl)c1`, for which the IC50 in data set [1] amounted to 38 µM. The MIC90 in data set [3] amounted to 300 µM. The logD at 2 h in data set [7] was found to be 3.4. Besides, in data set [8], the thermodynamic solubility at 24 h is more than 200 µM.
Regarding `O=C1NC(=S)NC(=O)C1C/C=C/c1ccccc1`, the IC50 in data set [1] turned out to be 40 µM. For the same compound, the MIC90 in [3] is more than 300 µM.
`O=C(Nc1ccc(I)cc1C(=O)O)c1ccc(Cl)nc1`: the IC50 in data set [1] is 147 µM.
For the compound `O=C(O)c1cc(I)ccc1NC(=O)C1CCc2ccccc2C1` (stereo unspecified), the 50% inhibitory concentration (IC50) in data set [1] turned out to be 109 µM.
As for `O=C(CCc1ccccc1)Nc1ccc(I)cc1C(=O)O`, the half-maximal inhibitory concentration (IC50) in [1] is 295 µM.
Consider `CC/C(C)=C1\OC(=O)[C@H](C)[C@H](O)[C@H](Cc2cccnc2)NC(=O)[C@@H](NC(=O)c2ncccc2O)[C@@H](C)OC1=O`, for which the inhibition entry in data set [5] is “inactive”.
Regarding `CC(C)COC(=O)Nc1ccc(I)cc1C(=O)O`, in [1], the IC50 stood at 310 µM. Besides, in [2], the inhibition stood at 100%.
As to `CC1(C#CC(=O)O)CC1(Cl)Cl` (stereo unspecified), the IC50 in data set [1] was 25 µM. Moreover, in data set [3], the MIC90 is more than 300 µM.
For the compound `CC(C)(C)OC(=O)Nc1ccc(-c2ccccc2)cc1C(=O)O`, the IC50 in data set [1] stood at 194 µM. Moreover, the inhibition in data set [2] worked out at 100%.
As for `CO[C@H]1/C=C/O[C@@]2(C)Oc3c(C)c(O)c4c(O)c(c(/C=N/N5CCN(C)CC5)c(O)c4c3C2=O)NC(=O)/C(C)=C\C=C\[C@H](C)[C@H](O)[C@@H](C)[C@@H](O)[C@@H](C)[C@H](OC(C)=O)[C@@H]1C` [RIFAMPIN], in data set [3], the MIC was 0.004 µg/mL.
As for `O=C(O)c1cc(I)ccc1NC(=O)C1Cc2ccccc2C1`, in data set [1], the IC50 came out at 140 µM.
Turning to `CC(C)(C)OC(=O)Nc1cc2ccccc2cc1C(=O)O`, the half-inhibitory concentration (IC50) in [1] came to 310 µM. Moreover, the inhibition in data set [2] stood at 100%.
As for `CC(=O)Oc1ccccc1C(=O)O` [ASPIRIN], in data set [4], the MIC was determined as 33 µg/mL.
Take `O=C(Nc1ccc(I)cc1C(=O)O)c1ccc(Cl)cc1Cl`: the IC50 in [1] worked out at 126 µM.
For `O=C(Nc1ccc(I)cc1C(=O)O)c1ccccc1`, the IC50 in [1] was 145 µM.
As for `O=C(O)c1ccccc1` [BENZOIC ACID], the MIC in data set [4] stood at 33 µg/mL.
`Cc1ccc(C(=O)Nc2ccc(I)cc2C(=O)O)cc1`: the IC50 in data set [1] is 95 µM.
Turning to `CC(C)(C)OC(=O)Nc1ccc(F)cc1C(=O)O`, the IC50 in data set [1] was determined as 470 µM. In data set [2], the inhibition was 38%.
In the case of `O=C(Nc1ccc(I)cc1C(=O)O)c1ccncc1`, in [1], the IC50 was more than 400 µM.
As for `CC(C)(C)OC(=O)Nc1ccc(Oc2ccccc2)cc1C(=O)O`, the IC50 in data set [1] was found to be 243 µM. Besides, the inhibition in data set [2] worked out at 100%.
Turning to `O=C1Nc2ccc(Br)cc2C1=O`, the IC50 in data set [1] was 72 µM. Moreover, the MIC90 in [3] was more than 300 µM.
`O=C(Nc1ccc(I)cc1C(=O)O)c1ccc(OC(F)(F)F)cc1`: the result in data set [6] was Active. Moreover, the half-inhibitory concentration (IC50) in data set [1] came out at 84 µM.
As for `CC(C)(C)OC(=O)Nc1ccc(Cl)cc1C(=O)O`, in data set [1], the IC50 is more than 500 µM. Besides, the inhibition in data set [2] stood at 77%.
For the compound `CC(C)(C)OC(=O)Nc1ccc(I)cc1C(=O)O`, in data set [2], the inhibition was 100%. The MIC90 in data set [3] is 300 µM. Moreover, the inhibition result in data set [9] is “Active”.
Consider `O=C(O)c1cc2sccc2[nH]1`, for which the half-inhibitory concentration (IC50) in data set [1] was determined as 185 µM. The MIC90 in data set [3] is more than 300 µM.
